Experimental data from different studies.
Lines come from different studies, so protocols differ.
JAK1 JH1: Tyrosine-protein kinase JAK1, JH1 (JAK1, Homo sapiens, UniProt P23458)
JAK1 JH2: Tyrosine-protein kinase JAK1, JH2 (JAK1, Homo sapiens, UniProt P23458)
JAK1: Tyrosine-protein kinase JAK1 (JAK1, Homo sapiens, UniProt P23458)

With COc1cnc(Nc2cccc(S(N)(=O)=O)c2)nc1N1CCN(c2ccccc2)CC1 the remaining binding was 48% (JAK1 JH1; binding, competition with immobilised ligand; 1 µM).
For NS(=O)(=O)c1cc(NC(=O)C2(c3ccccc3Cl)CC2)ccc1Oc1cccc(Cl)c1, the remaining binding was 76% (JAK1 JH2; cell-free assay, competition with immobilised ligand; 1 µM).
The remaining binding of CN(CCCC(F)(F)F)c1nccc(-c2cnn3ncccc23)n1 is reported as 100% (JAK1; binding; 1 µM).
With COc1ncc2cc3ccccc3nc2c1C#N the remaining binding was 67% (JAK1 JH2; cell-free assay, competition with immobilised ligand; 5 µM).
The remaining binding of CS(=O)(=O)NCC[C@H](NC(=O)c1cncc2c1cnn2-c1ccc(F)cc1)c1ccnc(S(C)(=O)=O)c1 is reported as 100% (JAK1 JH2; cell-free assay, competition with immobilised ligand; 1 µM).
With C[C@H]1CCN(c2nccc(-c3cnn4ncccc34)n2)C1 the remaining binding was 62% (JAK1; binding; 1 µM).
CN([C@@H]1CCc2c(CC(=O)O)c3cc(S(C)(=O)=O)ccc3n2C1)S(=O)(=O)c1ccc(F)cc1 has a remaining binding of 94% (JAK1 JH2; cell-free assay, competition with immobilised ligand; 1 µM).
COc1cnc(Nc2cccc(S(N)(=O)=O)c2)nc1N1CCN(c2ccccc2)C(=O)C1 gave a remaining binding of 44% (JAK1 JH2; binding, competition with immobilised ligand; 1 µM).
The remaining binding of O=C(c1ccc(Nc2ncc(Cl)c(-c3ccc(Cl)s3)n2)cc1)N1CCC(N2CCCC2)CC1 is reported as 3.9% (JAK1 JH2; binding, competition with immobilised ligand; 1 µM).
With FC(F)(F)Oc1cccc(-c2cnc3ccc(-c4ccncc4)nn23)c1 the remaining binding was 100% (JAK1 JH1; cell-free assay, competition with immobilised ligand; 5 µM).
With Cc1cnn2ncc(-c3ccnc(N(C)C)n3)c2c1 the remaining binding was 98% (JAK1 JH1; cell-free assay, competition with immobilised ligand; 1 µM).
For O=C(NCC1CCOCC1)c1n[nH]cc1NC(=O)c1c(F)cccc1F, the remaining binding was 90% (JAK1 JH2; binding, competition with immobilised ligand; 1 µM).
The remaining binding of O=C(NCCCN1CCOCC1)c1ccc(Nc2ncc(Cl)c(-c3ccc(Cl)s3)n2)cc1 is reported as 4.6% (JAK1 JH1; binding, competition with immobilised ligand; 1 µM).
The remaining binding of CN(C)c1ncc(F)c(-c2cnn3ncccc23)n1 is reported as 100% (JAK1 JH1; cell-free assay, competition with immobilised ligand; 1 µM).
O=C(NCCCN1CCOCC1)c1ccc(Nc2nccc(-c3cc4ccccc4s3)n2)cc1 gave a remaining binding of 41% (JAK1 JH2; binding, competition with immobilised ligand; 1 µM).
CCC(=N\O)/C(C)=C/c1ccc(F)cc1 has a remaining binding of 88% (JAK1 JH2; cell-free assay, competition with immobilised ligand; 1 µM).
The remaining binding of COc1ccnn2ncc(-c3ccnc(N(C)C)n3)c12 is reported as 74% (JAK1; binding; 1 µM).
Cc1nc(C2CCN(C(=O)c3ccc(OC(F)(F)F)cc3N)CC2)c2ncc(N3CCN(C)CC3)cc2n1 gave a remaining binding of 95% (JAK1 JH1; cell-free assay, competition with immobilised ligand; 1 µM).
N[C@@H]1CCN(c2nccc(-c3cnn4ncccc34)n2)C1 has a remaining binding of 100% (JAK1; binding; 1 µM).
c1cncc(-c2cccc(Nc3nccc(NC4CCCCC4)n3)c2)c1 gave a remaining binding of 0.2% (JAK1 JH2; binding, competition with immobilised ligand; 10 µM).
